The source made the active and inactive calls. The calls are words filed in the database; no cut-off is given here.
What was measured:
Mus musculus [1] = assay: Anti-obesity activity in C57BL/6J mouse model of diet-induced obesity assessed as reduction in adipose tissues by measuring eWAT at 10 mg/kg, ip dosed daily for 8 weeks; format: functional, organism-based
How it was run: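 After eight weeks of daily ip dosing at 10 mg/kg with high-fat diet (60% fat calories) in C57BL/6J mice starting at 12 weeks, gross appearance of dissected eWAT, iWAT and BAT was photographed against a 1 cm × 1 cm grid.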

Mus musculus [2] = assay: Anti-obesity activity in C57BL/6J mouse model of diet-induced obesity assessed as induction of thermogenic activity by measuring increase in Ucp1 protein expression in BAT at 10 mg/kg, ip dosed daily for 8 weeks immunohistochemistry; format: functional, organism-based
How it was run: (§1)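 C57BL/6J mice fed a 60% fat-calorie diet from 12 weeks of age, dosed ip daily for eight weeks. For Ucp1 mRNA, total RNA was extracted from BAT or iWAT with TRIzol and analysed by quantitative RT-PCR as relative expression. UCP1 protein was detected by immunohistochemistry on five-micron paraffin sections. n = 5/group.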

CYP2C9 = CYP2C9 (Homo sapiens, UniProt P11712); assay: Inhibition of CYP2C9 (unknown origin) at 10 uM relative to control; format: ADME
Mus musculus [3] = assay: Anti-obesity activity in C57BL/6J mouse model of diet-induced obesity assessed as induction of thermogenic activity by measuring increase in Ucp1 protein expression in iWAT at 10 mg/kg, ip dosed daily for 8 weeks immunohistochemistry; format: functional, organism-based; how it was run: as §1
Mus musculus [4] = assay: Anti-obesity activity in C57BL/6J mouse model of diet-induced obesity assessed as reduction in lipid droplet size at 10 mg/kg, ip dosed daily for 8 weeks by H and E staining based histological analysis; format: functional, organism-based
How it was run: (§2)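 C57BL/6J mice, 12 weeks old, given daily ip vehicle or drug during 8 weeks of high-fat diet (60% fat calories). Sacrificed after 6 h fasting. Five-micron paraffin sections of eWAT, iWAT and BAT were deparaffinized and stained with H&E. Crown-like structures, adipocyte size, lipid droplets and multilocular cells were assessed. Scale bar 100 μm.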

hERG (KCNH2) = hERG (KCNH2) (Homo sapiens, UniProt Q12809); assay: Inhibition of human ERG at 10 uM relative to control
Mus musculus [5] = assay: Anti-obesity activity in C57BL/6J mouse model of diet-induced obesity assessed as suppression of 5-HT levels in serum at 10 mg/kg, ip dosed daily for 8 weeks by LC-MS/MS analysis; format: functional, organism-based
How it was run: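 C57BL/6J mice, 12 weeks old, on high-fat diet (60% fat calories) were dosed daily ip with vehicle or 10 mg/kg for eight weeks. Serum was isolated from cardiac-puncture blood and 5-HT was quantified by LC-MS/MS. n = 5/group; means SEM.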

[6] = Drug level in ICR mouse plasma at 10 mg/kg, ip after 1 hr; format: ADME, organism-based
How it was run: (§3)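 Male ICR mice received 10 mg/kg ip in DMSO/PEG400/saline 5:40:55 (v/v/v), 5 mL/kg. At 1 h, heart blood was spun to plasma. Mice were perfused with heparinized saline, and brains were homogenized in 3 volumes PBS. Analyte was quantified by LC-MS/MS. Brain quantification limit 31.3 ng/g. n = 3; mean SD.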

Mus musculus [7] = assay: Anti-obesity activity in C57BL/6J mouse model of diet-induced obesity assessed as increase in heat production at 10 mg/kg, ip dosed daily for 8 weeks by indirect calorimetry; format: functional, organism-based
How it was run: (§4)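 Daily ip dosing of C57BL/6J mice on high-fat diet (60% fat calories), starting at 12 weeks of age, for eight weeks. Mice were housed singly in an eight-chamber open-circuit indirect calorimetry system and monitored for 72 h in the fed state. VO2 and VCO2 were recorded. RER = VCO2/VO2; heat production = (3.185 + 1.232 × RER) × VO2. n = 5/group; means SEM.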

CYP3A4 = CYP3A4 (Homo sapiens, UniProt P08684); assay: Inhibition of CYP3A4 (unknown origin) at 10 uM relative to control; format: ADME
Mus musculus [8] = assay: Anti-obesity activity in C57BL/6J mouse model of diet-induced obesity assessed as reduction in adipose tissue inflammation at 10 mg/kg, ip dosed daily for 8 weeks by H and E staining based histological analysis; format: functional, organism-based; how it was run: as §2
Mus musculus [9] = assay: Anti-obesity activity in C57BL/6J mouse model of diet-induced obesity assessed as induction of thermogenic activity by measuring increase in Ucp1 mRNA expression in BAT at 10 mg/kg, ip dosed daily for 8 weeks by RT-PCR analysis; format: functional, organism-based; how it was run: as §1
Mus musculus [10] = assay: Anti-obesity activity in C57BL/6J mouse model of diet-induced obesity assessed as increase in VO2 at 10 mg/kg, ip dosed daily for 8 weeks by indirect calorimetry; format: functional, organism-based; how it was run: as §4
Mus musculus [11] = assay: Anti-obesity activity in C57BL/6J mouse model of diet-induced obesity assessed as effect on RER at 10 mg/kg, ip dosed daily for 8 weeks by indirect calorimetry; format: functional, organism-based; how it was run: as §4
CYP2D6 = CYP2D6 (Homo sapiens, UniProt P10635); assay: Inhibition of CYP2D6 (unknown origin) at 10 uM relative to control; format: ADME
Mus musculus [12] = assay: Anti-obesity activity in C57BL/6J mouse model of diet-induced obesity assessed as induction of thermogenic activity by measuring increase in Ucp1 mRNA expression in iWAT at 10 mg/kg, ip dosed daily for 8 weeks by RT-PCR analysis; format: functional, organism-based; how it was run: as §1
Mus musculus [13] = assay: Anti-obesity activity in C57BL/6J mouse model of diet-induced obesity assessed as suppression of body weight gain at 10 mg/kg, ip dosed daily for 8 weeks […]; format: functional, organism-based
Mus musculus [14] = assay: Anti-obesity activity in C57BL/6J mouse model of diet-induced obesity assessed as reduction in adipocyte size in eWAT at 10 mg/kg, ip dosed daily for 8 weeks by H and E staining based histological analysis; format: functional, organism-based; how it was run: as §2
[15] = Drug level in ICR mouse brain at 10 mg/kg, ip after 1 hr; format: ADME, organism-based; details: read-out: Drug uptake; how it was run: as §3
Mus musculus [16] = assay: Anti-obesity activity in C57BL/6J mouse model of diet-induced obesity assessed as increase in VCO2 at 10 mg/kg, ip dosed daily for 8 weeks by indirect calorimetry; format: functional, organism-based; how it was run: as §4

Chain of CYP2C9 (P11712 whole entry): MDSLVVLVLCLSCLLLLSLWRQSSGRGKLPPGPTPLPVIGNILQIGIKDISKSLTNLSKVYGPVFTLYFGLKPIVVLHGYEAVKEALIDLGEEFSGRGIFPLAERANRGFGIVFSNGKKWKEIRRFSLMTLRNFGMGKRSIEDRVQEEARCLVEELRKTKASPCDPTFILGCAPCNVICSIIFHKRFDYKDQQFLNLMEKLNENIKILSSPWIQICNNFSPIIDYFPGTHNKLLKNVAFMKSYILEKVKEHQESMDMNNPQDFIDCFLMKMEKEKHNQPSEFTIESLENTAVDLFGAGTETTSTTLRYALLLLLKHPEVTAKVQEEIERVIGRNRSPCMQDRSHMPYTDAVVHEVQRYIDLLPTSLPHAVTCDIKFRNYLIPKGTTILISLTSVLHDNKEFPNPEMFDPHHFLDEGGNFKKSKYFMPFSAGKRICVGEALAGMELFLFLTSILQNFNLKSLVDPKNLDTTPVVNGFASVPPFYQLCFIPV
Chain of hERG (KCNH2) (Q12809 whole entry): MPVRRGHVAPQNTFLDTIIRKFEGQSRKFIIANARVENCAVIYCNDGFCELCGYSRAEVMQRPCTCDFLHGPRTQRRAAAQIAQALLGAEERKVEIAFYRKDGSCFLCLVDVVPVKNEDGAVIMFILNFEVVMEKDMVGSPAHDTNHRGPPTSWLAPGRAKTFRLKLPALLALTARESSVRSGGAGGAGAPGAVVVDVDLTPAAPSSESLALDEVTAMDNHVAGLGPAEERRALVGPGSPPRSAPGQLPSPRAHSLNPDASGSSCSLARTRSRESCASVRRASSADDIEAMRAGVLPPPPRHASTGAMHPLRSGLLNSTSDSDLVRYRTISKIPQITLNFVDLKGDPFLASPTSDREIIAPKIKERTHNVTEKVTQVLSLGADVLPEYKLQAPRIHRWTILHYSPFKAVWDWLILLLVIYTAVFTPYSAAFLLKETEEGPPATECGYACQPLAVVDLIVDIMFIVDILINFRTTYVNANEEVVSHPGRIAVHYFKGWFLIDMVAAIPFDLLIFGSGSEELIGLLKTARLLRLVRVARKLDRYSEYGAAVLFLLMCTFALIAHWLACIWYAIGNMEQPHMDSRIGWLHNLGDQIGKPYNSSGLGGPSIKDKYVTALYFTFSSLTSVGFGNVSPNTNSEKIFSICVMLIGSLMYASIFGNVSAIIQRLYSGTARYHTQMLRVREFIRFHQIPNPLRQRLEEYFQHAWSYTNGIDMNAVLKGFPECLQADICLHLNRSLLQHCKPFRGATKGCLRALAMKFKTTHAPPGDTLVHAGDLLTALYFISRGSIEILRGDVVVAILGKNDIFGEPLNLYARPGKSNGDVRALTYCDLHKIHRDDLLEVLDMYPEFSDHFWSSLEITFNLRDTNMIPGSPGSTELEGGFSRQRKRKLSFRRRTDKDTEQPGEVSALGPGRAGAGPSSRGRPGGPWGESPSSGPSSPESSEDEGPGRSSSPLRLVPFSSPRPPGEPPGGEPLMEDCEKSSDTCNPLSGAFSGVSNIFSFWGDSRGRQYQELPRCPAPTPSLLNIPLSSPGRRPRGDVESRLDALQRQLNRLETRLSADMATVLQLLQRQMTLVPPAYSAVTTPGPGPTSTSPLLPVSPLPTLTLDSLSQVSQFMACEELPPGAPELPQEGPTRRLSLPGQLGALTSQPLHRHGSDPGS
Chain of CYP2D6 (P10635 whole entry): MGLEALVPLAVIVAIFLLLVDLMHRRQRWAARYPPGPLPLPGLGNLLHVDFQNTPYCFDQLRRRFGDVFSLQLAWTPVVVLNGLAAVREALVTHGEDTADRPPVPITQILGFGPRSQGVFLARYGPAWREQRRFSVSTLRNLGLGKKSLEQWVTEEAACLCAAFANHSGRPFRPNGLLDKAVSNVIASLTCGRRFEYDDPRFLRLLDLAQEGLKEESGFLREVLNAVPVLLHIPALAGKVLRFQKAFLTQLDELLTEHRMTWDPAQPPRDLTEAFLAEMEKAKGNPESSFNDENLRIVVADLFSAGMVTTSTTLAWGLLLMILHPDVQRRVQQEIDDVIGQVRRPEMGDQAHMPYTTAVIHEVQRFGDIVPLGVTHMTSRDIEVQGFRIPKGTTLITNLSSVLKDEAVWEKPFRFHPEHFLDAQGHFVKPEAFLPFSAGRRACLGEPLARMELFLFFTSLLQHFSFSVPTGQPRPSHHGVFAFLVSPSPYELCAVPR
Chain of CYP3A4 (P08684 whole entry): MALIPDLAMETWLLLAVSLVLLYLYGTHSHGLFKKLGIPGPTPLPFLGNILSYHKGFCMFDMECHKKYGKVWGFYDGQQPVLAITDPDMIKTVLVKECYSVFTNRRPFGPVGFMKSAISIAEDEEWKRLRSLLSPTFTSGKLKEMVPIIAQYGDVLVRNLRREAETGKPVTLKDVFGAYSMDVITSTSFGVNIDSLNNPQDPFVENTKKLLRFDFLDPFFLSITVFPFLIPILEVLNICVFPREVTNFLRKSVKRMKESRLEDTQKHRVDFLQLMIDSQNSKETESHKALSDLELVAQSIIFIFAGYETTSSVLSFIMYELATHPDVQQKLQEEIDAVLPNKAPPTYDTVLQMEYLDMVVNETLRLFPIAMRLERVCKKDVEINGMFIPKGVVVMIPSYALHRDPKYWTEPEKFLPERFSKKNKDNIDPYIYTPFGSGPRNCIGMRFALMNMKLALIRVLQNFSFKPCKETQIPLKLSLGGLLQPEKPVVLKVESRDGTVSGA

- inhibition at 10 µM (CYP2C9): < 1%
- concentration at 1 h [6]: 3.11 µg/mL
- inhibition at 10 µM (CYP3A4): < 1%
- inhibition at 10 µM (CYP2D6): < 1%
- concentration at 1 h [15]: < 31.3 ng/g
Structure (SMILES): COc1ccc(-c2nc(-c3ccc(C[C@H](N)C(=O)O)cc3)no2)cc1-c1ccc(O)cc1.Cl
- Activity (Mus musculus [1]): Active
- Activity (Mus musculus [2]): Active
- Activity (Mus musculus [3]): inactive
- Activity (Mus musculus [4]): Active
- inhibition at 10 µM (hERG (KCNH2)): 24.3%
- Activity (Mus musculus [5]): Active
- Activity (Mus musculus [7]): Active
- Activity (Mus musculus [8]): Active
- Activity (Mus musculus [9]): Active
- Activity (Mus musculus [10]): Active
- Activity (Mus musculus [11]): inactive
- Activity (Mus musculus [12]): Active
- Activity (Mus musculus [13]): Active
- Activity (Mus musculus [14]): Active
- Activity (Mus musculus [16]): Active
